Key:
[1] = molecular target: T1, Muscarinic acetylcholine receptor M3 (Cavia porcellus, UniProt Q8VH26); assay: In vitro ability to contract isolated guinea pig ileum was used to estimate M2/M3 agonist effect; format: functional, tissue-based
[2] = molecular target: T2, Muscarinic acetylcholine receptor M1 (Rattus norvegicus, UniProt P08482); assay: M1 agonist activity estimated by rat superior cervical ganglion depolarization; format: functional, tissue-based
T2 sequence (P08482 whole entry): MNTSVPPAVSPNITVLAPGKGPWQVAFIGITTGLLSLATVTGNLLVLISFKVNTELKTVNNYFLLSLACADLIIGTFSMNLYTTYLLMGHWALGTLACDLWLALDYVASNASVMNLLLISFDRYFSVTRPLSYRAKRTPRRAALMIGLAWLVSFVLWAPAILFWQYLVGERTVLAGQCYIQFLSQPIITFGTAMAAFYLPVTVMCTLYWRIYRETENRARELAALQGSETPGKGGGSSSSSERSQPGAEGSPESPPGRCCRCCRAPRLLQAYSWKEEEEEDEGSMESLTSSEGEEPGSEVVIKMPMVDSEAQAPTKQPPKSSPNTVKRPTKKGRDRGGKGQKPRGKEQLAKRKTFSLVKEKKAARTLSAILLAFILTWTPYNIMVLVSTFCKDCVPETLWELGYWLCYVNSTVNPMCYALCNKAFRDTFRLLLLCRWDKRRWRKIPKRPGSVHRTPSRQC

[3] = In vitro binding affinity for muscarinic receptors by displacing [3H]quinuclidinyl benzilate binding on rat brain homogenate; format: tissue-based
[4] = molecular target: Muscarinic acetylcholine receptor; assay: In vitro binding affinity for muscarinic receptors by displacing [3H]quinuclidinyl benzilate binding on rat brain stem homogenate.; format: tissue-based
[5] = molecular target: Muscarinic acetylcholine receptor; assay: In vitro binding affinity for muscarinic receptor by displacing [3H]oxotremorine-M binding on rat brain homogenate.; format: tissue-based
Method in brief: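 Duplicate full curves of five drug concentrations over 3 decades, triplicate points. IC50 taken from hand-drawn log curves; Ki via Cheng–Prusoff.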

[6] = molecular target: T2, Muscarinic acetylcholine receptor M1; assay: In vitro binding affinity for muscarinic M1 receptor by displacing [3H]pirenzepine binding on rat brain homogenate.; format: tissue-based
Method in brief: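 Two complete curves, five test concentrations spanning 3 decades, each in triplicate. IC50 read from hand-drawn log concentration–response curves, converted to Ki by Cheng–Prusoff.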

[7] = species on record: Rattus norvegicus; assay: Ratio of binding affinity at [3H]quinuclidinyl benzilate binding on rat brain homogenate to [3H]- Oxotremorine-M binding on rat brain homogenate; format: functional
Method in brief: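 Ago ratio computed as Ki from [³H]QNB binding to whole rat brain homogenate divided by Ki from [³H]oxotremorine-M binding to whole rat brain homogenate.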

[8] = molecular target: Muscarinic acetylcholine receptor M2 (Mus musculus) (UniProt Q9ERZ4); assay: In vivo determination of peripheral M2 receptor mediated tremor, cholinergic side effect
[9] = molecular target: Muscarinic acetylcholine receptor M2 (Mus musculus) (UniProt Q9ERZ4); assay: In vivo determination of peripheral M2 receptor mediated salivation, cholinergic side effect
[10] = molecular target: Muscarinic acetylcholine receptor M2 (Mus musculus) (UniProt Q9ERZ4); assay: In vivo determination of peripheral M2 receptor mediated hypothermia, cholinergic side effect
[11] = species on record: Rattus norvegicus; assay: Ratio of binding affinity at [3H]quinuclidinyl benzilate binding on rat brain stem homogenate to [3H]pirenzepine binding on rat brain homogenate
[12] = molecular target: Muscarinic acetylcholine receptor; assay: In vitro binding affinity for muscarinic receptor by displacing [3H]quinuclidinyl benzilate binding on rat brain homogenate; format: tissue-based
Method in brief: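 Two concentration–response curves, five concentrations covering 3 decades, triplicates. IC50 estimated from hand-drawn log concentration–response curves and converted to Ki with Cheng–Prusoff equation.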

[13] = In vitro binding affinity for muscarinic receptor by displacing[ H]Quinuclidinyl benzilate binding on rat brain stem homogenate.; format: tissue-based
Method in brief: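 Rat brainstem homogenate; displacement of [3H]quinuclidinyl benzilate (0.12 nM). Five test concentrations in triplicate spanning 3 decades, two complete curves. IC50 read from hand-drawn log concentration–response curves and converted to Ki by Cheng–Prusoff using KD 9.7 pM from Scatchard analysis.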

[14] = molecular target: T1, Muscarinic acetylcholine receptor M3; assay: In vitro ability to contract isolated guinea pig ileum was used to estimate M3 agonist effect; format: functional, tissue-based
[15] = molecular target: T2, Muscarinic acetylcholine receptor M1; assay: In vitro ability to depolarize isolated rat superior cervical ganglion was used to estimate their M1 agonistic effect; format: functional, tissue-based
Method in brief: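 Because the concentration–response curve is biphasic, EC50 is given as equal to or greater than the calculated value. Apparent efficacy (RM) is maximum effect relative to muscarine's maximum on separate ganglia. Values are means of three to seven separate experiments.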

[16] = molecular target: Muscarinic acetylcholine receptor; assay: In vitro binding affinity for muscarinic receptor by displacing [3H]quinuclidinyl benzilate binding on rat brain stem homogenate.; format: tissue-based
Method in brief: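 Two full curves, five test concentrations over 3 decades in triplicate. Hand-drawn log curves gave IC50; Ki by Cheng–Prusoff.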

[17] = molecular target: Muscarinic acetylcholine receptor M3 (Cavia porcellus)
[18] = molecular target: Muscarinic acetylcholine receptor M2 (Cavia porcellus); assay: M2 agonist activity estimated by depression of isolated guinea pig left atrium

T1 sequence (Q8VH26 whole entry): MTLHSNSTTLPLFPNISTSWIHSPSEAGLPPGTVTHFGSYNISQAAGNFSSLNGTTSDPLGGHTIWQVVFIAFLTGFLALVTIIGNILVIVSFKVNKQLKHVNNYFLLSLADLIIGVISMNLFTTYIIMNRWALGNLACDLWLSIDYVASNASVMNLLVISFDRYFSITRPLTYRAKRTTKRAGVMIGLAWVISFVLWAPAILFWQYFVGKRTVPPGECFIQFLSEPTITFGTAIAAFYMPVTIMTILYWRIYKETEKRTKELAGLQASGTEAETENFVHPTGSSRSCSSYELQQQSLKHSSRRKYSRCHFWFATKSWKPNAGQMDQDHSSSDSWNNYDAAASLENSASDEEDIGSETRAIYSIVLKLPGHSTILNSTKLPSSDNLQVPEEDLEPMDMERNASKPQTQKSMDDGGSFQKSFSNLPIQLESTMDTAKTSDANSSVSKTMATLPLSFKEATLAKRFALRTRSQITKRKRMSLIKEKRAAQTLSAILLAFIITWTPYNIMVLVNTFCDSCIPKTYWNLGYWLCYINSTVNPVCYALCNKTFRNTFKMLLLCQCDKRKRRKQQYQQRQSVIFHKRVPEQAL

Compound | EC50 [1] | EC50 [2] | Ki [3] | Ki [4] | Ki [5] | Ki [6] | Ratio [7] | ED50 [8] | ED50 [9] | ED50 [10] | Ratio [11] | Ki [12] | Ki [13] | EC50 [14] | EC50 [15] | Ki [16] | EC50 [17] | EC50 [18]
C[N+](C)(C)CC#CCOC(=O)Nc1cccc(Cl)c1.[Cl-] | 6.5 µM | ≥ 3900 nM | 500 nM | 460 nM | 18 nM | 600 nM | 28 | > 63 µmol/kg | > 63 µmol/kg | > 63 µmol/kg | 0.8 |  |  |  |  |  |  | 
CCCCCCCn1nnc(C2=CCCN(C)C2)n1 |  |  |  |  | 120 nM | 37 nM | 1.2 |  |  |  | 4.3 | 140 nM | 160 nM |  |  |  |  | 
CCn1nnc(C2=CCCNC2)n1 |  |  |  |  | 23 nM | 960 nM |  |  |  |  |  | 1600 nM |  | 6.4 µM | ≥ 3.3 µM | 280 nM |  | 
CCn1ncc(C2=CCCNC2)n1 |  | ≥ 650 nM |  |  | 3.7 nM | 120 nM | 78 |  |  |  | 1.4 | 290 nM |  |  |  | 170 nM | 770 nM | 270 nM
CCn1ncc(C2=CCCN(C)C2)n1 |  | > 1200 nM |  |  | 1.7 nM | 24 nM | 65 |  |  |  | 2.5 | 110 nM |  |  |  | 61 nM | 940 nM | > 51000 nM
C=CCn1ncc(C2CCCNC2)n1 (racemic) | 4.4 µM | > 2800 nM |  |  | 25 nM | 100 nM |  |  |  |  |  | 910 nM |  |  |  | 300 nM |  | 1100 nM
